SENP7 block = SENP7 protease inhibition; inhibition, % at 5 µM; Q9BQF6; hit rate 1.5% among 330,000; AID 434973; recombinant SENP7, Z-RLRGG-aminoluciferin luminescence, 40 min;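 active = inhibition above about 50% at the single test dose, limit read from the data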;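 note: plate controls were DMSO with enzyme for no effect and no enzyme buffer wells for full effect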
Target sequence (Q9BQF6 706-1050 limits assumed): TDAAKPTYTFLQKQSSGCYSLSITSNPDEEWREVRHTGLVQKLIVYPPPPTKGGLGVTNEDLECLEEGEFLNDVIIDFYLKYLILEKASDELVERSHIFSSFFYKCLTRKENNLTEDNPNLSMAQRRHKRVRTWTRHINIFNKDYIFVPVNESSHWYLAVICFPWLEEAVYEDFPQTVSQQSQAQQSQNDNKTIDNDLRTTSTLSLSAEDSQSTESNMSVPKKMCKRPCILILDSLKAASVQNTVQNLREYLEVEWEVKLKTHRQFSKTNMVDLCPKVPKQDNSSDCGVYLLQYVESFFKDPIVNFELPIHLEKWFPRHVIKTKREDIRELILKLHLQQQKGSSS
SENP6 block = SENP6 protease inhibition; Q9GZR1; Recombinant SENP6 catalytic domain, aminoluciferin luminescence; inhibition, % at 10 µM; hit rate 1.8% among 330,000;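 active = inhibition above about 50% at the single tested dose, limit read from the data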;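 note: plate controls were DMSO wells with enzyme for no effect and DMSO wells lacking enzyme for full effect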
SENP1 FRET inh = SENP1 (human) catalytic domain inhibition. recombinant SENP1 catalytic domain, CyPet-SUMO1-YPet FRET cleavage. inhibition, % at 10 µM. hit rate 0.21% among 360,000;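 active = inhibition at least 30% at 10 µM, raw YFP signal under a set limit, fluorescence ratio 0.5 to 1.5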;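 note: 0% = enzyme with DMSO and 100% = no enzyme wells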
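material = recombinant human SENP1 catalytic domain, His6-tagged | quantity = 20 pM enzyme | reagent = 25 nM SUMO1 FRET substrate | compound dosing = 10 µM single point, 0.5% DMSO | timing = 50 min enzyme reaction, room temperature, light-protected | detection = FRET, CFP and YFP emission | control set = no-enzyme low, enzyme-DMSO high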
Platelet DG rel = platelet dense granule release activity | inhibition, %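 (compounds screened at 7.5 µM in platelet-rich plasma)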 | human platelet-rich plasma, SFLLRN dense granule ATP release, luminescence | AID 1663 | hit rate 0.22% among 300,000;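 active = mean replicate score, as percent of positive control, at or above 50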
SENP8 block-1 = inhibitors of human SENP8 protease; inhibition, % at 20 µM; recombinant SENP8, Nedd8 substrate fluorescence; Q96LD8; hit rate 0.64% among 360,000; AID 602440; in the data active = inhibition mostly above about 40%, no sharp cut-off; inactive = mostly below about 27%
SENP8 block-2 = inhibitors of human SENP8 protease; inhibition, % at 10 µM; Q96LD8; AID 2540; hit rate 1.2% among 330,000; purified SENP8, Z-RLRGG-aminoluciferin cleavage, luminescence; in the data active = inhibition above about 50%
SENP8 conf = human SENP8 inhibition, confirmed | AID 488912 | Recombinant SENP8, Z-RLRGG-aminoluciferin luminescence, 60 min | inhibition, % at 12.5 µM | shares compounds with SENP7 block | hit rate 40% among 6,200;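 active = mean inhibition across replicates above about 50%, limit read from the data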
SENP6 confirm = confirmation of human SENP6 protease inhibitors; inhibition, % at 12.5 µM; hit rate 58% among 6,200; shares compounds with SENP7 block; AID 488915; recombinant SENP6, Z-RLRGG-aminoluciferin luminescence
SENP7 confirm = confirmation of human SENP7 protease inhibitors. hit rate 69% among 6,200. inhibition, % at 12.5 µM. AID 488917. recombinant SENP7, Z-RLRGG-aminoluciferin luminescence, 40 min. shares compounds with SENP7 block
Casp3 select = selectivity test for SENP inhibitors: human caspase-3 inhibition | AID 488918 | purified caspase-3, Z-DEVD-aminoluciferin luminescence, 60 min | inhibition, % at 12.5 µM | shares compounds with SENP7 block | hit rate 60% among 6,200;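 active = mean inhibition above about 50%, limit read from the data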;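 note: plate controls were enzyme with DMSO for no effect and wells without caspase-3 for full effect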
Luc interf = counter-screen for SENP inhibitors: luminescence interference; shares compounds with SENP7 block; Pre-incubated SENP8/Z-RLRGG-aminoluciferin, luciferase luminescence interference; inhibition, % at 12.5 µM; hit rate 39% among 6,200;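 active = mean inhibition above about 50% when retested at one dose, limit read from the data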;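 note: plate controls were DMSO wells with completed reaction for no effect and substrate without enzyme for full effect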
The depositor's hits bear a star; nt = not tested or not shown. Only some compounds are listed: those with a hit (about 2.6% of all), similar ones and a draw of the others.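 Rule for the calls, unless noted: active = mean inhibition above about 50% in the one-dose retest (limit read from the data); inactive = the rest.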

SMILES	SENP7 block	SENP6 block	SENP1 FRET inh	Platelet DG rel	SENP8 block-1	SENP8 block-2	SENP8 conf	SENP6 confirm	SENP7 confirm	Casp3 select	Luc interf
COc1ccc(N(CC(=O)Nc2cc(OC)c(OC)cc2C(=O)O)S(=O)(=O)c2c(C)noc2C)cc1	6	-2	0	9	-22	7	nt	nt	nt	nt	nt
CN=c1scc(-c2cccs2)n1/N=C/c1ccc(O)c(O)c1O	57*	79*	3	60*	30	82*	95*	95*	99*	80*	82*
COc1cc(C(=O)NCc2nnc(SCC(=O)NC3CCCC3)o2)cc(OC)c1OC	-14	-8	2	1	10	-10	nt	nt	nt	nt	nt
COc1cc(SC)ccc1C(=O)N1CCN(S(=O)(=O)/C=C/c2ccccc2)CC1	-5	1	1	nt	9	2	nt	nt	nt	nt	nt
COc1cc(CN(CC2CCCO2)C(=O)c2cccs2)cc(OC)c1OC (stereo unspecified)	78*	12	2	-1	14	-3	-5	-6	-8	2	6
CCOc1ccc(S(=O)(=O)N2CCCC(C(=O)N3CCCC3)C2)cc1 (stereo unspecified)	-3	-2	0	40	5	-4	nt	nt	nt	nt	nt
c1csc(-c2nnc(-c3ccc(N4CCOCC4)cc3)o2)c1	52*	59*	-11	2	-281	11	-12	-2	30	32	16
O=C(Nc1ccc(N2CCCC2)cc1)c1ccc(Br)o1	7	11	-3	15	8	5	nt	nt	nt	nt	nt
O=S(=O)(Nc1ccc(-c2nc3cccnc3s2)cc1)c1cccs1	29	65*	-31	2	-393	22	21	14	19	31	6
Cc1nc2ccc(S(=O)(=O)Nc3ccc(-c4nc5cccnc5s4)cc3)cc2s1	7	9	-32	-1	-417	4	nt	nt	nt	nt	nt
Cc1ccc(S(=O)(=O)N2C[C@H]3[C@H]4C(=O)N(c5ccccc5)C(=O)[C@H]4C[C@H](OC(=O)NC4CCCC4)[C@@]3(O)C2)cc1	nt	nt	-1	nt	-1	nt	nt	nt	nt	nt	nt
CCOC(=O)CC(=O)CSc1nc2ccc(C)cc2cc1C#N	-10	13	-28	nt	-50	0	nt	nt	nt	nt	nt
O=[N+]([O-])c1ccc2cn(-c3ccccc3)nc2c1	81*	14	3	1	21	60*	34	70*	92*	69*	44
Cc1ccccc1-c1nnc(-c2ccc(Cl)cc2)o1	75*	10	-1	-1	17	58*	20	17	23	13	-3
Cc1ccc(NC(=O)c2scc3c2CCCC3)cc1	85*	91*	0	-9	8	2	-10	-7	19	8	31
Cc1cccc(-c2ccc3c(c2)C2CC3CCN2C)c1 (stereo unspecified)	nt	nt	1	nt	4	nt	nt	nt	nt	nt	nt
CCN(c1ccccc1)c1cc2ccccc2c(=O)[nH]1	86*	88*	-49	-27	-201	92*	20	61*	43	17	-3
CCc1nc2c(OCc3ccc(Cl)cc3)cccn2c1N(C)C(=O)c1ccc(C)cc1	nt	nt	-2	nt	22	nt	nt	nt	nt	nt	nt
O=C(NCCOc1ccccc1)C1CCC(=O)N(C2CCCCCC2)C1 (stereo unspecified)	7	-12	2	3	2	-3	nt	nt	nt	nt	nt
COc1ccc([C@H]2C[C@H](O)[C@@H](n3cc(COC(=O)c4ccccc4)nn3)CN2CC2CCCCC2)cc1	nt	nt	0	nt	-4	nt	nt	nt	nt	nt	nt
Cc1nc2cc(-c3ccccc3)sc2c(=O)n1N	99*	96*	2	90*	-9	96*	98*	99*	102*	98*	97*
O=C(Nc1ccc(N2CCCCC2)cc1)c1ccccc1	90*	84*	0	28	14	75*	5	85*	98*	92*	29

Assay outcomes: PubChem BioAssay, several laboratories
